From PubChem BioAssay
Most compounds without a hit are left out; they make up all but 1.6% or so of the library.
STEP block – inhibitors of human striatal-enriched phosphatase STEP; P54829; recombinant STEP, OMFP fluorogenic substrate, fluorescence; inhibition, % at 20 µM; hit rate 0.25% among 360,000; AID 588621;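 active means inhibition at 20 µM, scaled per plate between control wells, above about 37%, limit read from the data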
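Measure: Control-normalized % inhibition with plate pattern correction | Test system: STEP phosphatase, cell-free reaction | Medium: pH 6.0 Bis-Tris with DTT and Tween 20 | Technique: Fluorescence, 480/540 nm | Times: Reaction 20 min, ambient temperature | Doses: Single compound dose of 20 µM, 1% DMSO final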
SUMO1-SIM PPI – SUMO1-SIM interaction modulation; P63165; SUMO1 binding to a labelled peptide, TR-FRET, 1 h; inhibition, % at 20 µM; hit rate 0.33% among 360,000; AID 602429; in the data active means inhibition above about 37%
CFTR F508del cor – correctors of CFTR F508del function in bronchial epithelial cells; CFBE cells, YFP halide quenching; stimulated with forskolin plus potentiator P3; % fluorescence drop versus neutral controls; activity (quench increase), % at 7.58 µM; hit rate 0.36% among 350,000; AID 720511;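 active means mean added fluorescence quench of at least 8% versus neutral control, with both replicates also reaching 8%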;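 further: cells transiently co-express mutant CFTR-F508del with the halide-sensitive YFP; corrector assay measuring rescue of mutant channel to the surface after 24 h compound exposure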
DNMT1 block – blocks human DNA methyltransferase DNMT1. P26358. DNMT1 molecular beacon, Hinp1I cleavage, fluorescence. inhibition (reported as % activation of signal), % at 10 µM. hit rate 0.83% among 360,000. AID 588458; in the data active means inhibition above about 50%
Target sequence (P26358 504-1616 limits assumed): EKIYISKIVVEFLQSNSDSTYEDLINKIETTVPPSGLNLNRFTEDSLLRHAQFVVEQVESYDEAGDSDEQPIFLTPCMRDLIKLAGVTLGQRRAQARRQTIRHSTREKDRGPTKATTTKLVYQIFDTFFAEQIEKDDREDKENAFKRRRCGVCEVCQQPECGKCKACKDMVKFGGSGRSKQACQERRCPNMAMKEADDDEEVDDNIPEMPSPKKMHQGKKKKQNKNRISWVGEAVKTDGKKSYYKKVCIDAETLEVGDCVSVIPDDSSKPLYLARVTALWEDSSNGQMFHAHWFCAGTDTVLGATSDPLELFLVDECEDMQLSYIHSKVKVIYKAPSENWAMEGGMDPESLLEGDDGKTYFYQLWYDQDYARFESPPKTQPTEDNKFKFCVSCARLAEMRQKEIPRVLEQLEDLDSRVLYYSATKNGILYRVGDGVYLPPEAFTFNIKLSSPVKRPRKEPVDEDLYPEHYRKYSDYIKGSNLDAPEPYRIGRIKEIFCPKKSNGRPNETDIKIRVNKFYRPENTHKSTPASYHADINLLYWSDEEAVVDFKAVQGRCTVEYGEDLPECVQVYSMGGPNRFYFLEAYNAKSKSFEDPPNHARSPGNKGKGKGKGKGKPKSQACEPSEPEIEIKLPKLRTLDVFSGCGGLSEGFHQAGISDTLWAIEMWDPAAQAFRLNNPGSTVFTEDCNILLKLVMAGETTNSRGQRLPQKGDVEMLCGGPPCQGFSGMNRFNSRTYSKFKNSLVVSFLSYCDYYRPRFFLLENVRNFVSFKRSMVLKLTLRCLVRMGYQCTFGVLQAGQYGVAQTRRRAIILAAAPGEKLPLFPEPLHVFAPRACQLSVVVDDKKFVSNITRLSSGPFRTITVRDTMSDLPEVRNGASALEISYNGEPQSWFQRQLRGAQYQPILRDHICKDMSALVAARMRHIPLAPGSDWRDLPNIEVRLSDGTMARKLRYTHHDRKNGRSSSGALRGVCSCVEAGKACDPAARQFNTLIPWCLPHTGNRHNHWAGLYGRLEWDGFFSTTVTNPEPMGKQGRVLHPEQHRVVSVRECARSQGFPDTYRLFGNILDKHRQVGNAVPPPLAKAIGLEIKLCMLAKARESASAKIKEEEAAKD
LMPTP block – LMPTP (human) inhibition; P24666; recombinant LMPTP-A, OMFP fluorogenic substrate, fluorescence intensity; inhibition, % at 20 µM; hit rate 0.22% among 360,000;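 active means compounds that cut the enzyme signal by at least half of the control window in the single-dose screen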
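material = LMPTP-A | quantity = 0.625 nM enzyme | reagent = OMFP substrate, 400 µM final | buffer or medium = Bis-Tris pH 6.0, DTT, detergent | detection = endpoint fluorescence intensity from OMFP dephosphorylation | dosing = single 20 µM dose | read-out basis = % inhibition relative to no-enzyme and uninhibited control wells | control set = no-enzyme and uninhibited controls | timing = 50 min at room temperature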
Scp-1 inhibitor – inhibitors of human Scp-1 phosphatase | Q9GZU7 | Recombinant Scp1, phosphopeptide, malachite green phosphate absorbance | inhibition, % at 20 µM | hit rate 0.88% among 340,000;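 active means inhibition above about 50% at 20 µM, limit read from the data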
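Material: truncated SCP-1 phosphatase (76-261aa) / Buffer or medium: 50 mM Tris acetate pH 5.5, 0.005% Tween-20, 10 mM MgCl2 / Compound dosing: one concentration, 20 µM, with 1.0% DMSO / Incubation: 45 min room-temperature reaction, 5 min colour, 30 min stabiliser / Detection: colorimetric free-phosphate detection, absorbance 630 nm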
Hits are given with their value; . = inactive; / = no result shown; ! = a repeat was not active.

SMILES	STEP block	SUMO1-SIM PPI	CFTR F508del cor	DNMT1 block	LMPTP block	Scp-1 inhibitor
CCC(=O)N1C[C@H](C)[C@H](OC)CN(C)C(=O)c2cc(NS(=O)(=O)CC)ccc2OC[C@@H]1C	/	/	.	/	/	/
Cc1[nH]nc2c1C(c1ccc(-c3ccc(Cl)cc3)o1)C(C#N)=C(N)O2 (stereo unspecified)	.	63.8	/	.	.	.
Cc1ccc(NC(=O)COc2ccc(Br)cc2CO)cc1S(=O)(=O)N1CCOCC1	.	.	8.6	.	.	.
CCCCCCNC(=O)N[C@@H](C(=O)NCCC[C@H]1CN2C(=NC[C@@H]2Cc2ccccc2)N1CCc1cccc(OC)c1)C(C)C	/	/	/	/	/	92
Cc1cc(C)n2nc3nc(N4CCCCC4)nc(-c4ccco4)c3c2n1	.	.	/	54	.	.
CCCC(=NCCc1c(C)[nH]c2ccccc12)C1=C(O)CC(c2ccccc2)CC1=O (stereo unspecified)	.	.	/	.	.	.
COc1ccc(N(C)S(=O)(=O)c2cccc(C(=O)NC3CCCC3)c2)cc1	.	.	.	.	.	.
OC[C@@H]1[C@@H](c2ccc(C#CC3(O)CCCC3)cc2)[C@H]2CN(Cc3ccccc3F)CCCCN12	/	/	8.4	/	/	/
COc1cc(/C=C(\C#N)C(=O)Nc2cccc(C(=O)O)c2)ccc1OCc1ccc(Cl)cc1	85.5	58.8	.	.	.	.
COc1ccc(S(=O)(=O)N(C)C[C@@H]2Oc3ccc(N(C)C)cc3C(=O)N([C@H](C)CO)C[C@@H]2C)cc1	/	/	.	/	/	/
O=C(Nc1ccc(F)cc1)C1CCN(C(=O)c2ccc(F)cc2)CC1	.	.	14	.	.	.
CCOC(=O)c1cccc(-n2cccc2/C=C2\NC(=O)N(CC(=O)O)C2=O)c1	.	.	.	.	.	.
CCCCCCCCCCCC1=C(O)C(=O)C=C(O)C1=O	.	.	/	.	71	.
O=C(Cn1cc(COc2ccc(Br)cc2)nn1)c1ccc(O)cc1	.	.	.	.	.	.
Nc1c(C(=O)c2ccccc2)oc2ccccc12	.	.	/	.	.	.
O=C(COC(=O)c1cncc(Br)c1)NCc1ccc(F)cc1	.	.	.	.	.	.
COc1ccc2c3c([nH]c2c1)[C@@H](CO)N(C(=O)Nc1ccc(F)cc1)CC31CCN(S(=O)(=O)c2ccccc2)CC1	/	/	.	/	/	/
Cc1ccc(S(=O)(=O)N(C)C[C@H]2Oc3ccc(NS(=O)(=O)c4ccccc4)cc3CC(=O)N([C@@H](C)CO)C[C@@H]2C)cc1	/	/	.	/	/	/
C[C@@H]1CN([C@H](C)CO)C(=O)c2cc(/C=C/c3ccccc3)cnc2O[C@@H]1CN(C)S(=O)(=O)c1cccs1	/	/	.	/	/	/
CO[C@H]1CN(C)C(=O)c2ccc(NS(=O)(=O)c3cccc(F)c3)cc2OC[C@H](C)N(C(=O)Cc2cccnc2)C[C@H]1C	/	/	.	/	/	/
CCN(CC)C(C)C(=O)NCC1(c2ccccc2)CCOCC1 (stereo unspecified)	.	.	/	.	.	.
N#Cc1c(-c2ccc(F)cc2)c(-c2ccc(F)cc2)nn(CCO)c1=O	.	.	17.6	.	.	.
CC(C)[C@H](CO)NC(=O)[C@H]1O[C@@H](n2ccc(N)nc2=O)[C@H](O)[C@@H]1O	.	.	.	.	.	/
COc1ccc2c3c([nH]c2c1)[C@@H](CO)NCC31CCN(C(=O)c2ccccc2)CC1	/	/	.	/	/	/
O=c1[nH]nc(CNc2ccc(C(F)(F)F)cc2)c2ccccc12	.	.	/	.	.	.
SMILES	STEP block	SUMO1-SIM PPI	CFTR F508del cor	DNMT1 block	LMPTP block	Scp-1 inhibitor
COc1ccc2c3c([nH]c2c1)[C@H](CO)N(S(C)(=O)=O)CC31CCN(Cc2cccc(F)c2)CC1	/	/	8.3	/	/	/
Oc1cccc2cc(Nc3ccccc3)cnc12	.	.	10.0	.	.	/
COC1=CC(=O)C(O)=C(CCCCCCC/C=C/CCCCCCCC2=C(O)C(=O)C=C(OC)C2=O)C1=O	.	79	/	82	69	88
COc1ccccc1CNCc1ccc2c(c1)OCO2	.	.	.	.	.	/
C[C@H]1C[C@H]2[C@@H]3CCC4=CC(=O)C=C[C@]4(C)[C@@]3(Cl)[C@@H](O)C[C@]2(C)[C@@]1(O)C(=O)CO	.	.	.	.	.	.
Cc1cc2cc(CNC(=O)Nc3cccc(Cl)c3)ccc2n1C	.	.	.	68.9	.	.
O=C(Nc1nccs1)c1ccc(CSc2ccccc2)o1	.	.	.	.	49	.
Cc1nc(SCC(=O)Nc2c(C)nn(C)c2C)c2cnn(-c3ccccc3)c2n1	.	.	/	.	.	.
Cc1ccc(C(=O)CNc2ccc(Cl)cc2)cc1	.	.	12	.	.	.
O=C(Nc1nccs1)c1cn(-c2ccccc2)nc1-c1ccncc1	.	44	.	.	.	.
COc1ccc([C@H]2C[C@H](n3cc(-c4ccc(F)cc4)nn3)[C@@H](O)CN2Cc2cccs2)cc1	.	.	.	.	.	/
COCCNC(=O)NC12CC3CC(CC(C3)C1)C2	.	.	.	.	.	.
S=C(c1ccc(Br)cc1)N1CCCC1	.	.	.	.	.	.
Cc1ccc(Cc2c(-c3ccc(F)cc3)nc3c(C)cc(Br)cn23)cc1	.	.	/	.	.	/
CCn1c(SCC(=O)N/N=C/C=C/c2ccco2)nnc1-c1ccccc1	.	.	/	.	.	.
Fc1ccc(-[n+]2nc(Nc3ccccc3)sc2-c2c3ccccc3cc3ccccc23)cc1	.	.	.	.	67.2	.
COC(=O)[C@H](CCSC)NC(=O)Cn1cc(C)c(=O)[nH]c1=O	.	.	8.7	.	.	.
CC(C)(C)c1ccc(C(=O)N/C(=C\c2ccco2)C(=O)O)cc1	.	.	.	.	.	.
C/C=C(\C)C(=O)NCCN1C2=NC[C@@H](Cc3ccccc3)N2C[C@@H]1Cc1ccc(OC)cc1	.	.	.	.	.	.
O=C(COc1ccccc1C(=O)N/N=C\c1ccc(O)c(O)c1)N/N=C/c1ccc(O)c(O)c1	.	.	/	.	.	61.4
COc1ccc2c3c(n(C)c2c1)[C@H](CO)N(C(=O)C1CC1)CC31CCN(Cc2cccc(F)c2)CC1	/	/	15	/	/	/
C[C@H]1CN([C@@H](C)CO)C(=O)c2cc(-c3cncnc3)cnc2O[C@H]1CN(C)C(=O)Cc1ccccn1	/	/	.	/	/	/
Cc1[nH]c(=O)c(C#N)cc1-c1csc(-c2ccccc2)n1	.	.	.	.	60	.
